assay: Toxicity liver stage against HepG2, at 10uM; type: cell-based; parameters: test concentration 10 uM, cell line HepG2-A16-CD81EGFP; conditions: human, HepG2-A16-CD81EGFP cells; read-out: INHIBITION
Method in brief: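 Uninfected HepG2-A16-CD81EGFP cells, 3 × 10^3 per well, 1536-well, plated on prespotted compound at 10 μM final, parasite-free screening media added to match infected plates; puromycin 10 μM positive, DMSO 0.5% negative; run in parallel with 48 h PbLuc assay at 37 °C, 5% CO2; viability by CellTiter-Glo luminescence, normalized to controls.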

Compound | cytotoxicity at 10 µM [%]
O=c1c2ccccc2nc2n1C(CSc1ccc(Br)cc1)CN2 (stereo not given) | 6.76
CN(C(=O)c1cccc(C#N)c1)c1nnc(C2CCOC2)s1 (stereo not given) | 5.96
CS(=O)(=O)N1C[C@@H]2OCC(=O)N(CC3CC3)[C@@H]2C1 | -13.8
CC(=O)N1N=C(c2ccccc2)OC1C(=O)N(C)Cc1ccccc1 (stereo not given) | 2.37
COCC(O)CN1CCC(=O)N(Cc2ccco2)Cc2ccccc21 (stereo not given) | -5.62
CN1CC(C)(C)CN(C(=O)CCc2ccccc2)CC1=O | -0.191
CN1CCN(CCCNC(=O)c2nc3ccccc3c(=O)[nH]2)CC1 | -5.46
CC(=O)N1CCc2ccc(NC(=O)c3cn(C)nn3)cc2C1 | 5.45
CCN1CC2(CC1=O)CN(C(=O)NC)CCN(S(C)(=O)=O)C2 (stereo not given) | -6.29
Cc1nc(C)c2c(n1)CCN(C(=O)CN(C)C)CC2 | -4.51
COCC(=O)N1CCC2(COCc3cnc(NCc4ccco4)nc32)C1 (stereo not given) | -1.75
Cc1ccc(N2CC[C@H]3OCC[C@@]3(C(=O)N(C)C)C2)nn1 | 1.11
CC(C)CN1C(=O)c2ccc(C(=O)NCCc3c[nH]cn3)cc2C1=O | 9.66
CN(C)C(=O)COC[C@]12COC[C@H]1CN(Cc1ccoc1)C2 | -1.56
CSc1[nH]nc(NC(=O)c2cccs2)c1C#N | -1.04
CCCNCc1ncc(C)c(OC)c1C | 0.105
COc1ccc(-n2nnnc2C2(NCc3ccco3)CCCCC2)cc1 | 9.65
CN1CCN(C(=O)[C@@H]2CN(C)C[C@]23COc2ccc(F)cc2C3=O)CC1 | 3.06
Cn1ncc2c1CCCN(C(=O)C1CC1)C2 | -8.27
CNC(=O)C1(CCCc2cnccn2)CCN1Cc1ccc(C)cc1 (stereo not given) | 0.615
Cc1nc(C)n(CCC(=O)N2CCc3ncc(Cl)cc3C2)n1 | 2.67
CS(=O)(=O)c1cn[nH]c1C1CCCN1C(=O)c1cccnc1 (stereo not given) | -14.6

Compound | cytotoxicity at 10 µM [%]
Cc1noc(C2(C)CCCN(C(=O)c3cnn(C)c3)C2)n1 (stereo not given) | -17.3
CN(C)c1cc(C2CCCN2Cc2ccccc2OCC(=O)O)ccn1 (stereo not given) | -3.8
NCc1cnn(-c2ccccc2C(=O)NCCc2ccccn2)c1 | -19.5
O=c1ccn([C@H]2CCN(Cc3ncc[nH]3)CC[C@@H]2O)c(=O)[nH]1 | 13
COCC(=O)N1CCCC(c2noc3nc(C)cc(C(F)(F)F)c23)C1 (stereo not given) | -2.25
CN(C)C(=O)CN1CCC(c2cccc(Cc3ccc(F)cc3)n2)CC1 | -22.3
O=C(c1ccccn1)N1CCCC(c2cc(C(F)F)n3ncnc3n2)C1 (stereo not given) | -1.74
O=S1(=O)NC2(CCCN(CCc3ccccc3)C2)COc2ccccc21 (stereo not given) | 7.47
Cn1cc(CNCC(c2ccc(Cl)cc2)n2cccn2)cn1 (stereo not given) | 1.21
CNC(=O)c1cccc(CNC2CCSc3c(Cl)cccc32)c1 (stereo not given) | 12.8
CCCn1ccnc1-c1cccc(NC(=O)[C@H]2CCC(=O)N2)c1 | -4.97
COc1cccc(CCNC(=O)c2ccc(=O)n(C)c2)c1 | -9.08
CCOc1cccc(CCNC(=O)NC2CCc3[nH]ncc3C2)n1 (stereo not given) | 8.95
COCCn1c(C(=O)NCc2n[nH]c(C)n2)cc2ccccc21 | -3.83
CC(Cn1cccn1)Nc1cnc2ccccc2n1 (stereo not given) | -7.67
N#CCCN(Cc1ccco1)C(=O)C1CCCc2ccccc21 (stereo not given) | -4.27
O=S(=O)(NCCc1ccccc1C(F)(F)F)N1CCOCC1 | 9.08
N#Cc1cccc(NC(=O)N(CC(F)F)C2CC2)c1 | -16.1
CC(C)C1CCC(N2CCN(CCCS(C)(=O)=O)CC2)CC1 (stereo not given) | 0.803
O=C(CN1CCc2cncnc2C1)NC(c1ccccc1)C1CC1 (stereo not given) | -9.1
CNS(=O)(=O)c1ccc(CNC(=O)Nc2cc(C)on2)s1 | -2.34
CC(C)(C)c1cnc(CN2CCN(c3ncccn3)CC2)o1 | -18.1

Compound | cytotoxicity at 10 µM [%]
CCC(NC(=O)c1cc(OC)c2c(c1)OCCO2)c1cccs1 (stereo not given) | -6.66
CC(C)n1ccc(C(=O)NCC(O)c2c(Cl)cccc2Cl)n1 (stereo not given) | 1.81
CCOCCOCc1cccc(CNc2cncc(-n3cccn3)n2)c1 | 7.74
CC(C)(C)OC(=O)NC(C)(C)c1noc(CSc2ccccn2)n1 | 9.18
Cc1cc(S(=O)(=O)Nc2cccc(OC(F)F)c2)sc1C(=O)O | -0.229
Cc1cnn(CC2CCCN2CC(=O)N(C)Cc2ccco2)c1 (stereo not given) | 10.8
CC(NC(=O)C1=NN(C)C(=O)CC1)c1cccc(Cl)c1 (stereo not given) | -2.45
CCn1cc(C(=O)Nc2ccc(C)cc2C(=O)NC)cn1 | 5.81
CS(=O)(=O)Cc1cc(F)ccc1NCc1nnsc1Cl | -12.2
CN(c1cccc(C#N)c1)S(=O)(=O)c1cc(C(=O)O)ccc1Cl | -5.94
NC(=O)CNC1(c2ccc(Cl)cc2)CCCC1 | 13
CC(C)OCCN1CCc2cncnc2C1 | -7.52
Cc1ccc(-n2c(C)nnc2SCC(O)COCc2ccco2)cc1 (stereo not given) | -11.6
N#Cc1cc(NS(=O)(=O)CC2CCCCO2)ccc1F (stereo not given) | -14.1
COC(=O)CC(C)(C)CC(=O)N1CCC(C(F)(F)F)CC1 | 14.9
CCc1c(C)nc2ccccc2c1N1CCC(O)CC1 | 0.395
Cc1cccc(C(=O)NC2CCN(c3cnn(C)c3)C2=O)n1 (stereo not given) | 3.48
O=C(C1CCC1)N1CCc2onc(Cn3cccn3)c2C1 | -1.13
CCOCC1CC2(CCN(C(=O)c3ccccc3F)CC2)CO1 (stereo not given) | 2.26
CCNc1nc2c(s1)C(=O)CN(C(=O)NCCc1ccccc1)C2 | 3.3
COc1cccc2c1OCC(C(=O)NCCn1nc(C)c(Cl)c1C)C2 (stereo not given) | -5.89
O=C(O)C1(Cc2ccc(F)cc2)CCCN(Cc2ccncc2)C1 (stereo not given) | -0.566

Compound | cytotoxicity at 10 µM [%]
CCn1nc(C)c(NC(=O)CN2CC[C@@H](F)C2)c1C | -1.2
CC(C)c1ccc(CC(=O)N2CCCC3(CN(C)C(=O)O3)C2)cc1 (stereo not given) | 16.2
CCO[C@H]1C[C@@H](O)C12CCN(C(=O)CN1CCCCCC1=O)CC2 | 2.71
CN(C)C(Cn1ccnc1-c1ccccc1C(=O)O)c1ccccc1Cl (stereo not given) | -0.966
O=C(O)C1(Oc2ccc(Cl)cc2)CCN(C2CCOCC2)CC1 | 3.05
COc1ccccc1-c1noc(CCC(=O)NC(C)Cn2cccn2)n1 (stereo not given) | 5.67
Cc1cccn2c(CNC(C)CO)cnc12 (stereo not given) | -2.78
CC(=O)Nc1ccc(C(=O)N(C)C(C)Cc2cc(C)ccn2)cn1 (stereo not given) | 1.32
Cc1ccccc1OCC1CCCN(C(=O)CN(C)C2CCNCC2)C1 (stereo not given) | -5.54
Cc1nc[nH]c1CN1CCN(C(=O)CCC(F)(F)F)[C@H]2CS(=O)(=O)C[C@H]21 | -12.3
O=C(Cn1ccnc1)N1C[C@@H]2CC[C@H](Oc3ccccc3)[C@@H]2C1 | -3.71
O=S(=O)(c1ccccc1)N1CCCCC1c1cc[nH]n1 (stereo not given) | 7.65
CCc1nc(C2CCCN2C(=O)c2ccc(N(C)C)nn2)no1 (stereo not given) | -11.4
COCC(=O)NC(C)Cc1cccc(Cl)c1 (stereo not given) | -8.72
CN1CCCC1CNC(=O)CCCOc1ccc(Cl)cc1 (stereo not given) | -9.33
COc1cc(CCC(=O)NC2CC2)ccc1OCC(F)(F)F | -8.35
CCN(CC1CCOC1)C(=O)c1ccccc1NS(=O)(=O)CC (stereo not given) | -7.4
CC(=O)N1CCCN(C(=O)c2cnc3n[nH]c(C)c3c2)CC1 | -5.85
Cc1ccc(NC2CCN(C(=O)CCc3ccco3)CC2)nn1 | -2.97
Cn1ccnc1CN1CCN(Cc2noc(-c3ccccc3)n2)CC1 | 1.08
Cc1cnn(CCC(=O)N2CCCN(c3cccnn3)CC2)c1 | 1.47
Cc1ccccc1CC(=O)N1CCN(C2CCOC2=O)CC1 (stereo not given) | -8.38

Compound | cytotoxicity at 10 µM [%]
CCc1nccn1C1CCCN(C(=O)c2cnn3ccc(C)nc23)C1 (stereo not given) | -9.68
Cc1cnn(CC2CCCN2C(=O)c2cc3c(F)cccc3[nH]2)c1 (stereo not given) | -12.7
Cc1ccc(-c2cc(CN3CCOC(Cn4cncn4)C3)on2)cc1 (stereo not given) | -8.65
Cc1nc(CN2CCN(C(=O)c3cc(C4CC4)on3)CC2)cs1 | 2.21
c1ccc2oc(CCCN3CCOC(Cn4cccn4)C3)nc2c1 (stereo not given) | 0.987
Cc1noc(C)c1-c1cccc(C2CN(CC(=O)N(C)C)CCO2)n1 (stereo not given) | 0.025
Cc1ccc(CN(CCCn2ccnc2)Cc2cnn(C)c2)s1 | -18
c1cncc(OC[C@]23COC[C@H]2CN(C2CCOCC2)C3)c1 | 8.61
COCCN1CCO[C@@H]2CN(Cc3sccc3C)C[C@@H]2C1 | -1.34
Cc1ccc(N2Cc3cnn(C)c3C(COCC3CC3)C2)nn1 (stereo not given) | 3.28
O=C(NCC1CCOCC1)[C@H]1C[C@@H]2CCN(c3nncs3)C[C@@H]2O1 | 1.73
Cc1ccc(CN2CCn3c(CN4CCN(C)CC4)cnc3C2C)s1 (stereo not given) | 8.39
Cc1ccc(CNC(c2cccc(F)c2)c2nccn2C)o1 (stereo not given) | 5.48
O=C(N1CCOCC1)[C@@]12CCO[C@@H]1CCN(CC1CCCCC1)C2 | 3.59
O=C1CO[C@@H]2CN(Cc3cccs3)C[C@H]2N1CC1CC1 | -2.32
Cc1cncc(C(=O)N2C[C@H]3CCC[C@@]3(COc3ccccn3)C2)c1 | 1.08
O=C(NC[C@H]1OC[C@@H](NC2CCNCC2)[C@@H]1O)C1CCCC1 | -10.5
CC(C)C(N)CNS(=O)(=O)Cc1cccc2cccnc12 (stereo not given) | -9.32
c1ccc(OCc2noc3c2CN(c2ncccn2)CC3)nc1 | -3.25
CN(C)C(=O)COC[C@]12COC[C@H]1CN(CCc1ccccc1)C2 | -1.69
O=C(NCc1ccccc1)C1=NOC2(CCNC2)C1 (stereo not given) | 0.213
CN1C(=O)[C@@H]2CC[C@H]1CN(S(=O)(=O)c1ccc(Cl)cc1Cl)C2 | 1.47

From ChEMBL document CHEMBL4513216, “Probing the Open Global Health Chemical Diversity Library for Multistage-Active Starting Points for Next-Generation Antimalarials” (ACS Infect Dis, 2020)
